For this experiment, the system named is MCF-7 cells. The experiment is described as follows: MTT assay, cytotoxicity on MCF-7 cells. To be noted: Homo sapiens, MCF7, 24 h, read-out: MTT assay IC50. In kind it is cell-based. The essentials: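 Human breast cancer MCF-7 cells grown in DMEM with 10% FBS, penicillin and streptomycin at 37°C, 5% CO2. 10000 cells per well were seeded, cultured overnight, then exposed to test compound (1-200 µM) for 24 h. MTT at 0.5 mg/ml final was added for 3 h at 37°C. Formazan was dissolved in DMSO and read at 545 nm (630 nm reference). IC50 was taken from concentration-growth inhibition curves.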

pIC50: −log10 of the molar value.

For orientation: pIC50 means −log10 of the IC50, conventionally taken in molar units.

Regarding `Cc1ccc(-c2cc(C(F)(F)F)nn2-c2ccc(S(N)(=O)=O)cc2)cc1` [Celecoxib], the pIC50 is 4.06.
